Data set [1] has as its system Plasmodium falciparum. Put plainly: Antiplasmodial activity against multidrug-resistant Plasmodium falciparum FCR-3 by [3H]-hypoxanthine incorporation assay. In kind it is functional, organism-based, FCR-3/Gambia. As to conditions: Plasmodium falciparum, FCR-3/Gambia. In short, it runs like this:
(§1)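 Blood-stage P. falciparum 3D7 and FCR-3 were tested by a modified [3H]-hypoxanthine incorporation assay. Chloroquine was the reference in all runs.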

For data set [2], the system named is Plasmodium falciparum. Put plainly: Antiplasmodial activity against chloroquine-sensitive Plasmodium falciparum 3D7 by [3H]-hypoxanthine incorporation assay. It is filed as functional, organism-based. Conditions: Plasmodium falciparum, 3D7. In short, it runs like this:
as §1

A short description of data set [3]: Cytotoxicity against human HepG2A16 cells by MTT assay. It is filed as cell-based. Conditions: HepG2A16 cells. An outline of the steps: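 MTT viability assay on HepG2-A16 cells, giving CC50 values.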
A general note: Tetrazolium dyes change colour on reduction, which living cells bring about.

The nature of data set [4]: Selectivity index, ratio of CC50 for human HepG2A16 cells by MTT assay to IC50 for multidrug-resistant Plasmodium falciparum FCR-3. Conditions: HepG2A16 cells, read-out: Ratio CC50/IC50. It is filed as toxicity. An outline of the steps: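 HepG2-A16 human hepatoma cells were tested by MTT viability assay to give CC50. Blood-stage activity was measured against the multidrug-resistant P. falciparum FCR-3 strain by [3H]-hypoxanthine incorporation to give IC50. SI = CC50 HepG2 / FCR-3 IC50.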

Data set [5] in a line: Genotoxicity in Salmonella typhimurium TA1535 harboring pSK1002 assessed as survival at 0.031 mg/ml in absence of Sprague-Dawley rat liver S9 fraction after by SOS/umu assay relative to control. It is filed as toxicity, organism-based. As to conditions: salmonella enterica subsp. enterica serovar typhimurium, read-out: Survival.
The nature of data set [6]: Genotoxicity in Salmonella typhimurium TA1535 harboring pSK1002 assessed as umu gene induction at 0.031 mg/ml in absence of Sprague-Dawley rat liver S9 fraction after by SOS/umu assay relative to control. It is filed as toxicity, organism-based. As to conditions: salmonella enterica subsp. enterica serovar typhimurium, read-out: FC.
Data set [7] is described as follows: Genotoxicity in Salmonella typhimurium TA1535 harboring pSK1002 assessed as survival at 0.031 mg/ml in presence of Sprague-Dawley rat liver S9 fraction after by SOS/umu assay relative to control. In kind it is toxicity, organism-based. As to conditions: salmonella enterica subsp. enterica serovar typhimurium, read-out: Survival.
Data set [8] can be described thus: Genotoxicity in Salmonella typhimurium TA1535 harboring pSK1002 assessed as umu gene induction at 0.031 mg/ml in presence of Sprague-Dawley rat liver S9 fraction after by SOS/umu assay relative to control. In kind it is toxicity, organism-based. Conditions: salmonella enterica subsp. enterica serovar typhimurium, read-out: FC.
Data set [9] can be described thus: Genotoxicity in Salmonella typhimurium TA1535 harboring pSK1002 assessed as survival at 0.016 mg/ml in absence of Sprague-Dawley rat liver S9 fraction after by SOS/umu assay relative to control. It is filed as toxicity, organism-based. As to conditions: salmonella enterica subsp. enterica serovar typhimurium, read-out: Survival.
The nature of data set [10]: Genotoxicity in Salmonella typhimurium TA1535 harboring pSK1002 assessed as umu gene induction at 0.016 mg/ml in absence of Sprague-Dawley rat liver S9 fraction after by SOS/umu assay relative to control. It is filed as toxicity, organism-based. As to conditions: salmonella enterica subsp. enterica serovar typhimurium, read-out: FC.
A short description of data set [11]: Genotoxicity in Salmonella typhimurium TA1535 harboring pSK1002 assessed as survival at 0.016 mg/ml in presence of Sprague-Dawley rat liver S9 fraction after by SOS/umu assay relative to control. It is filed as toxicity, organism-based. Conditions: salmonella enterica subsp. enterica serovar typhimurium, read-out: Survival.
Data set [12] in a line: Genotoxicity in Salmonella typhimurium TA1535 harboring pSK1002 assessed as umu gene induction at 0.016 mg/ml in presence of Sprague-Dawley rat liver S9 fraction after by SOS/umu assay relative to control. Conditions: salmonella enterica subsp. enterica serovar typhimurium, read-out: FC. It is filed as toxicity, organism-based.
Data set [13] in a line: Genotoxicity in Salmonella typhimurium TA1535 harboring pSK1002 assessed as survival at 0.008 mg/ml in absence of Sprague-Dawley rat liver S9 fraction after by SOS/umu assay relative to control. It is filed as toxicity, organism-based. As to conditions: salmonella enterica subsp. enterica serovar typhimurium, read-out: Survival.
Data set [14] in a line: Genotoxicity in Salmonella typhimurium TA1535 harboring pSK1002 assessed as umu gene induction at 0.008 mg/ml in absence of Sprague-Dawley rat liver S9 fraction after by SOS/umu assay relative to control. In kind it is toxicity, organism-based. As to conditions: salmonella enterica subsp. enterica serovar typhimurium, read-out: FC.
Data set [15] in a line: Genotoxicity in Salmonella typhimurium TA1535 harboring pSK1002 assessed as survival at 0.008 mg/ml in presence of Sprague-Dawley rat liver S9 fraction after by SOS/umu assay relative to control. In kind it is toxicity, organism-based. Conditions: salmonella enterica subsp. enterica serovar typhimurium, read-out: Survival.
Data set [16] is described as follows: Genotoxicity in Salmonella typhimurium TA1535 harboring pSK1002 assessed as umu gene induction at 0.008 mg/ml in presence of Sprague-Dawley rat liver S9 fraction after by SOS/umu assay relative to control. It is filed as toxicity, organism-based. Conditions: salmonella enterica subsp. enterica serovar typhimurium, read-out: FC.
Data set [17] is described as follows: Genotoxicity in Salmonella typhimurium TA1535 harboring pSK1002 assessed as survival at 0.004 mg/ml in absence of Sprague-Dawley rat liver S9 fraction after by SOS/umu assay relative to control. In kind it is toxicity, organism-based. As to conditions: salmonella enterica subsp. enterica serovar typhimurium, read-out: Survival.
Data set [18] is described as follows: Genotoxicity in Salmonella typhimurium TA1535 harboring pSK1002 assessed as umu gene induction at 0.004 mg/ml in absence of Sprague-Dawley rat liver S9 fraction after by SOS/umu assay relative to control. As to conditions: salmonella enterica subsp. enterica serovar typhimurium, read-out: FC. It is filed as toxicity, organism-based.
The nature of data set [19]: Genotoxicity in Salmonella typhimurium TA1535 harboring pSK1002 assessed as survival at 0.004 mg/ml in presence of Sprague-Dawley rat liver S9 fraction after by SOS/umu assay relative to control. Conditions: salmonella enterica subsp. enterica serovar typhimurium, read-out: Survival. It is filed as toxicity, organism-based.
Data set [20] can be described thus: Genotoxicity in Salmonella typhimurium TA1535 harboring pSK1002 assessed as umu gene induction at 0.004 mg/ml in presence of Sprague-Dawley rat liver S9 fraction after by SOS/umu assay relative to control. As to conditions: salmonella enterica subsp. enterica serovar typhimurium, read-out: FC. It is filed as toxicity, organism-based.
Data set [21] in a line: Genotoxicity in Salmonella typhimurium TA1535 harboring pSK1002 assessed as survival at 0.002 mg/ml in absence of Sprague-Dawley rat liver S9 fraction after by SOS/umu assay relative to control. In kind it is toxicity, organism-based. As to conditions: salmonella enterica subsp. enterica serovar typhimurium, read-out: Survival.
Data set [22] can be described thus: Genotoxicity in Salmonella typhimurium TA1535 harboring pSK1002 assessed as umu gene induction at 0.002 mg/ml in absence of Sprague-Dawley rat liver S9 fraction after by SOS/umu assay relative to control. Conditions: salmonella enterica subsp. enterica serovar typhimurium, read-out: FC. In kind it is toxicity, organism-based.
The nature of data set [23]: Genotoxicity in Salmonella typhimurium TA1535 harboring pSK1002 assessed as survival at 0.002 mg/ml in presence of Sprague-Dawley rat liver S9 fraction after by SOS/umu assay relative to control. In kind it is toxicity, organism-based. As to conditions: salmonella enterica subsp. enterica serovar typhimurium, read-out: Survival.
Data set [24] can be described thus: Genotoxicity in Salmonella typhimurium TA1535 harboring pSK1002 assessed as umu gene induction at 0.002 mg/ml in presence of Sprague-Dawley rat liver S9 fraction after by SOS/umu assay relative to control. It is filed as toxicity, organism-based. As to conditions: salmonella enterica subsp. enterica serovar typhimurium, read-out: FC.
Data set [25] can be described thus: Genotoxicity in Salmonella typhimurium TA1535 harboring pSK1002 assessed as survival at 0.001 mg/ml in absence of Sprague-Dawley rat liver S9 fraction after by SOS/umu assay relative to control. In kind it is toxicity, organism-based. As to conditions: salmonella enterica subsp. enterica serovar typhimurium, read-out: Survival.
A short description of data set [26]: Genotoxicity in Salmonella typhimurium TA1535 harboring pSK1002 assessed as umu gene induction at 0.001 mg/ml in absence of Sprague-Dawley rat liver S9 fraction after by SOS/umu assay relative to control. In kind it is toxicity, organism-based. Conditions: salmonella enterica subsp. enterica serovar typhimurium, read-out: FC.
A short description of data set [27]: Genotoxicity in Salmonella typhimurium TA1535 harboring pSK1002 assessed as survival at 0.001 mg/ml in presence of Sprague-Dawley rat liver S9 fraction after by SOS/umu assay relative to control. Conditions: salmonella enterica subsp. enterica serovar typhimurium, read-out: Survival. It is filed as toxicity, organism-based.
Data set [28] is described as follows: Genotoxicity in Salmonella typhimurium TA1535 harboring pSK1002 assessed as umu gene induction at 0.001 mg/ml in presence of Sprague-Dawley rat liver S9 fraction after by SOS/umu assay relative to control. In kind it is toxicity, organism-based. Conditions: salmonella enterica subsp. enterica serovar typhimurium, read-out: FC.

With `O=[N+]([O-])c1cc(C(F)(F)F)ccc1N1CCN(CCC(O)c2ccc(F)c3ccccc23)CC1` (configuration not stated), it took 5 µM to reach half-maximal inhibition in [1] (IC50).

Turning to `COc1ccc(C(O)CCN2CC=C(c3ccc(F)cc3)CC2)cc1` (configuration not stated), the IC50 (as a rule, the concentration that gives 50% inhibition) in data set [1] was 11.5 µM; in data set [2], 18.2 µM. Besides, in [3], the midpoint of cytotoxicity, the CC50, lay at 152 µM. For the same compound, the selectivity ratio in [4] is 13.

As to `O=[N+]([O-])c1ccc(N2CCC(NCCC(O)c3ccc(F)c(Cl)c3)CC2)c(C(F)(F)F)c1` (configuration not stated), the values for the IC50 in [1] and in [2] were 0.51 µM and 0.71 µM, respectively. In addition, in data set [3], half-maximal cytotoxicity (CC50) was put at 4.61 µM. For the same compound, the selectivity ratio in data set [4] worked out at 9.

As for `COC(=O)c1ccc(C(O)CCN2CC=C(c3ccc(F)cc3)CC2)cc1` (configuration not stated), the IC50 in [1] was 1.13 µM; in data set [2], 10.5 µM. For the same compound, the midpoint of cytotoxicity in data set [3], the CC50, lay at 509 µM. Also, the selectivity ratio in [4] turned out to be 451. Moreover, the viability at 0.031 mg/ml in [5] was determined as 94.4%; in data set [7] it was 138%. Besides, the fold induction at 0.031 mg/ml came out at 0.9 in data set [6] and 0.7 in data set [8]. In addition, the viability at 0.016 mg/ml in [9] was found to be 89.4%; in data set [11] it was 103%. Besides, the fold induction at 0.016 mg/ml in [10] and in data set [12] was 1 in each case. For the same compound, the viability at 0.008 mg/ml in data set [13] worked out at 97.5%; in data set [15], 104%. The fold induction at 0.008 mg/ml in data set [14] was 0.9; in data set [16], 1. The viability at 0.004 mg/ml in data set [17] is 99.4%; in data set [19], 101%. The fold induction at 0.004 mg/ml in [18] was 0.8; in [20], 0.9. Also, the results for the viability at 0.002 mg/ml in data set [21] and in data set [23] were 109% and 103%, respectively. The figures for the fold induction at 0.002 mg/ml in [22] and in [24] were 0.9 and 1, respectively. Moreover, the viability at 0.001 mg/ml in [25] is 124%; in data set [27], 110%. Also, the fold induction at 0.001 mg/ml worked out at 0.7 in data set [26] and 0.8 in data set [28].

Consider `OC(CCN1CC=C(c2ccc(F)cc2)CC1)c1ccccc1` (configuration not stated), for which the IC50 came out at 9.04 µM in data set [1] and 10.6 µM in data set [2]. Besides, the CC50 (usually the concentration giving 50% cytotoxicity) in data set [3] worked out at 121 µM. Besides, the selectivity ratio in data set [4] was 13.

As for `COc1ccc(C(O)CCN2CCN(c3ccccc3OC)CC2)cc1` (configuration not stated), the IC50 in [1] was 7.98 µM; in [2], 10.5 µM. This compound also had a CC50 in data set [3] of 371 µM. Besides, the selectivity ratio in [4] was found to be 46.

As to `OC(CCN1CC=C(c2ccc(F)cc2)CC1)c1ccc(Br)cc1` (configuration not stated), the concentration for half-maximal inhibition (IC50) was 2.68 µM in data set [1] and 5.42 µM in [2]. Moreover, the CC50 in data set [3] was 109 µM. In data set [4], the selectivity ratio turned out to be 41.

For `O=[N+]([O-])c1ccc(N2CCC(NCCC(O)c3ccc(F)c(F)c3)CC2)c(C(F)(F)F)c1` (configuration not stated), the IC50 amounted to 0.53 µM in [1] and 0.67 µM in data set [2]. This compound yielded a CC50 in data set [3] of 13.3 µM. In addition, the selectivity ratio in [4] was determined as 25.

On to `N#Cc1ccc(C(O)CCNC2CCN(c3ccc([N+](=O)[O-])cc3C(F)(F)F)CC2)cc1` (configuration not stated), for which the figures for the IC50 in [1] and in [2] were 2.02 µM and 4.22 µM, respectively. The same compound returned a half-maximal cytotoxic concentration (CC50) in data set [3] of 23 µM. Further, the selectivity ratio in data set [4] is 11.

The values above are taken from ChEMBL document CHEMBL4152256, “Structure-activity relationship of new antimalarial 1-aryl-3-susbtituted propanol derivatives: Synthesis, preliminary toxicity profiling, parasite life cycle stage studies, target exploration, and targeted delivery” (Eur J Med Chem, 2018).
